This is a sample that favours compounds with a hit; in the whole collection about 3.4% have one here.
ANO1 block: TMEM16A chloride channel inhibitors, primary screen, cell-based, HTS; normalized B-score (activity score, 25-100; higher = stronger inhibition) at 10 µM; HEK293 TMEM16A/YFP iodide influx fluorescence, ionomycin; hit rate 1.2% among 310,000; AID 588511, 2011; Anoctamin-1 (Mus musculus), Q8BHY3;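 active = ratio plate-corrected score three or more library SD toward inhibition, starting fluorescence score within five deviations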;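 note: score derived from kinetic fluorescence span divided by baseline fluorescence per well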
Target sequence (Q8BHY3 whole entry, looked up): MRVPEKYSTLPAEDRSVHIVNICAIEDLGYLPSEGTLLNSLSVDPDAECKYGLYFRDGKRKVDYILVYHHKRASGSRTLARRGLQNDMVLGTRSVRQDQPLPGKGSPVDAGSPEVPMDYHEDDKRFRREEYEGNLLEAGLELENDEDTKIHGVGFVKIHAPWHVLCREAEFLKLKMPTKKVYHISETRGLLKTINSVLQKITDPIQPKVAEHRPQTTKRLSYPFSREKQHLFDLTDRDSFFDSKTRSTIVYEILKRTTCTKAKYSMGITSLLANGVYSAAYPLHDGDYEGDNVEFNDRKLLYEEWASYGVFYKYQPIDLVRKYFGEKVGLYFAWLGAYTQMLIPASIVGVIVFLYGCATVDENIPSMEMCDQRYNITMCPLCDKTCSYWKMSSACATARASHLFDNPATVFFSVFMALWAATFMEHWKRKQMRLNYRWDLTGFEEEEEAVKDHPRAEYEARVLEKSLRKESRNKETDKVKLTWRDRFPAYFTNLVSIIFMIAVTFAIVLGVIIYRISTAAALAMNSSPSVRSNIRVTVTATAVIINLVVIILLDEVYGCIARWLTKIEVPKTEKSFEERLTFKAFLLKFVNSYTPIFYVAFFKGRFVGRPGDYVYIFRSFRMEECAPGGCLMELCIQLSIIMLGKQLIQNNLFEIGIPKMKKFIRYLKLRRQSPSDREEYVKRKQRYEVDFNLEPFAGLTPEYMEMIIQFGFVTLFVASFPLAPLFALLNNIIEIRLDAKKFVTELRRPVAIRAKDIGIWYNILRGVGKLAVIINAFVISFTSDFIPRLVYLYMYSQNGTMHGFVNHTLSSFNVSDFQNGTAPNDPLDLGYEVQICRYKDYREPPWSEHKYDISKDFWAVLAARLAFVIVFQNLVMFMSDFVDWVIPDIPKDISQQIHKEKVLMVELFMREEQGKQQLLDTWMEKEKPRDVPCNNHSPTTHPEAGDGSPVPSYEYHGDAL
MIN6 prolif: inducers of MIN6 beta-cell proliferation, primary screen, ATP luminescence, uHTS; MIN6 cells proliferation, ATPlite luminescence, 48 h; cells starved in 0.2% serum; 100% = growth in 10% serum; proliferation, % at 10 µM; hit rate 0.29% among 330,000; AID 2380, 2010;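 active = compounds whose signal lies at least 3.5 SD above the mean of all wells on their plate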;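 note: 0% = DMSO-treated cells in low-serum medium and 100% = 10% serum control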
TMEM16A act: TMEM16A chloride channel activators or potentiators, primary screen, cell-based, HTS; hit rate 0.3% among 340,000; Anoctamin-1 (Mus musculus), Q8BHY3; AID 623877, 2012; B-score at 10 µM; HEK293 TMEM16A/YFP-H148Q/I152L, iodide quench fluorescence; hits give low values;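 active = fluorescence-ratio B-score plate-corrected deviation score at least 3 library SD below zero, with starting fluorescence score within 5 deviations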;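 note: channel opened by trigger with iodide after compound preincubation; score built on the fluorescence ratio of max minus min over baseline; more negative score means more quench and so TMEM16A activation or potentiation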
HTR2A ag: mouse Htr2a agonists via beta-arrestin recruitment, primary screen, cell-based, luminescence. 5-hydroxytryptamine receptor 2A (Mus musculus), P35363. CHO-K1 mHTR2A beta-arrestin complementation; percent of 30 µM serotonin response. activation, % at 7.6 µM. hit rate 0.66% among 360,000;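 active = activation above a run cutoff, the mean activation of all tested compounds plus 3 SD, cut at about 14% in these data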;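 note: 0% = plate median of compound wells and 100% = 30 µM serotonin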
MC4R ag barr: MC4R agonists recruiting beta-arrestin, primary screen, cell-based, luminescence, agonist arm of biased-ligand search; U2OS MC4R beta-arrestin complementation; percent of melanotan II response, DMSO zero; hit rate 0.98% among 360,000; activation, % at 8.9 µM; Melanocortin receptor 4 (Homo sapiens), P32245; AID 540308, 2011;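 active = activation above a per-plate cutoff, the mean activation of sample wells on that plate plus 3 SD, cut at about 8% in these data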
MC4R antag cAMP: MC4R antagonists of cAMP signaling, primary screen, cell-based, TR-FRET, antagonist arm of biased-ligand search; AID 540295, 2011; hit rate 0.48% among 360,000; inhibition, % at 6.5 µM; MC4R-expressing cells, MTII-stimulated cAMP, LANCE TR-FRET; Melanocortin receptor 4 (Homo sapiens), P32245;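 active = inhibition above its plate's cutoff, the mean of tested wells on that plate plus 3 SD, cut at about 29% in these data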;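 note: 0% = Melanotan II alone and 100% = Melanotan II plus saturating MCL0020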
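System: U2OS-MC4R stable cell line; Technique: Eu-cAMP/anti-cAMP TR-FRET, emission 671 nm; Repeats: single well per compound; Also added: Melanotan II; Dosing: one concentration, 6.5 µM nominal; Schedule: 30-min compound, 1-h challenge, 1-h detection, room temperature.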
cAMP nonselect: nonselective cAMP signaling inhibitors, parental cells, counter-screen for MC4R biased antagonist project, cell-based, TR-FRET, U2OS, forskolin, triplicate; shares compounds with MC4R antag cAMP; LANCE TR-FRET; inhibition, % at 6.5 µM; hit rate 26% among 1,600;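 active = mean inhibition over triplicates above the low-control well mean plus 3 SD, set per campaign, cut at about 13% in these data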;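 note: signal is single emission at 671 nm which falls as cellular cAMP rises; 0% = forskolin-stimulated wells and 100% = buffer without forskolin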
MC4R antag conf: MC4R cAMP antagonists, retest, confirmation, cell-based, TR-FRET; shares compounds with MC4R antag cAMP; MC4R-expressing cells, MTII-stimulated cAMP; inhibition, % at 6.5 µM; hit rate 27% among 1,600; AID 602195, 2012; in the data active = inhibition above about 29%;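 note: 0% = agonist stimulated wells alone and 100% = agonist stimulated wells plus saturating reference antagonist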
* hit, by the source's call; i = inactive; nt = no result shown.

SMILES	ANO1 block	MIN6 prolif	TMEM16A act	HTR2A ag	MC4R ag barr	MC4R antag cAMP	cAMP nonselect	MC4R antag conf
CC(=O)Oc1ccc(-c2cccc(C(=O)NCCO)c2)cc1	i	-1	i	6	-1	10	nt	nt
O=C(CNC(=O)/C(=C\c1ccc(Br)cc1)NC(=O)c1ccccc1)OCc1ccccc1	i	-4	i	2	-3	40*	19*	48*
CCOc1ccc(S(=O)(=O)NN=C(C)c2cccnc2)cc1	nt	-3	i	5	-1	0	nt	nt
CCOc1cc(C(=O)NCC(C)(C)CNC(=O)c2cc(OCC)c(OCC)c(OCC)c2)cc(OCC)c1OCC	i	-5	i	0	1	30*	-5	1
Cn1c(=O)[nH]c(=O)c2c1nc(Br)n2CC(O)COc1ccc(Cl)cc1 (centres undefined)	i	-2	i	2	2	31*	-4	-2
Cc1ccccc1C(=O)N1CCc2c([nH]c3ccccc23)C1C(F)(F)F (centres undefined)	i	-1	i	6	0	36*	3	2
Cn1c(Cc2ccccc2)nc(=O)c2ccccc21	nt	nt	nt	-1	1	-11	nt	nt
COC(=O)CCCC[C@@H]1O[C@H](CCc2ccccc2)Cc2[nH]c(=S)[nH]c(=O)c21	nt	nt	nt	-2	nt	nt	nt	nt
CCC(=O)Nc1cccc(NC(=S)NC(=O)c2cc3ccccc3o2)c1	i	-1	i	1	0	-3	nt	nt
c1ccc(-c2noc(CN3CCCC(OCc4ccccn4)C3)n2)cc1 (centres undefined)	i	4	i	5	0	31*	1	5
N#C/C(=C/c1ccc(OCc2ccc(C(=O)O)cc2)c(Br)c1)c1cccc(F)c1	i	-2	i	-1	-2	34*	-3	-14
Brc1ccsc1-c1csc(-c2ccncc2)n1	i	-2	i	-4	1	34*	4	-10
CS(=O)(=O)Nc1cccc(NC(=O)c2cccc3c(-c4cccc(C(N)=O)c4)coc23)c1	nt	nt	nt	1	2	44*	8	22
O=C(/C=C/c1cccs1)N1CCC2(CC1)Oc1ccc(Cl)cc1C(=O)C21CC(c2cccnc2)=NO1 (centres undefined)	i	-5	i	4	-1	29*	-3	19
O=C(COc1ccccc1F)Nc1ccc2[nH]c(=O)[nH]c2c1	i	-1	i	-8	2	6	nt	nt
Cc1cc(Cl)nc(-c2ccccc2)n1	i	0	i	2	-1	1	nt	nt
COCCNCCCCOc1c(Cl)cc(C)cc1Br	i	-5	i	-4	-4	-3	nt	nt
Cc1cc2nccc(-c3ccc(Cl)c([N+](=O)[O-])c3)n2n1	i	1	i	2	1	41*	-11	29*
CC(C)c1nnc(NC(=O)c2nc(S(=O)(=O)Cc3ccccc3)ncc2Cl)s1	i	-8	i	1	-3	51*	25*	47*
O=C(CCc1ccccc1)n1nc(-c2ccccc2)nc1NCc1ccco1	i	-1	i	-2	0	33*	-2	5
Cc1ccc(C(=O)C(C)OC(=O)c2cc3cc([N+](=O)[O-])ccc3oc2=O)cc1 (centres undefined)	i	-3	i	-6	-3	33*	8	13
CC/C(=N\NC(=O)c1cc(C2CC2)[nH]n1)c1ccccc1	i	0	i	-6	0	-4	nt	nt
Cc1ccc(NC(=O)c2nc(S(=O)(=O)Cc3ccccc3C)ncc2Cl)cc1C	i	-7	i	-4	-5	32*	30*	15
O=C(Nc1ccccn1)c1ccc(Br)s1	i	-1	i	2	2	31*	3	2
Cc1[nH]n(-c2ccccc2)c(=O)c1C=NC1CCCCCC1	i	3	i	-2	0	34*	7	8
SMILES	ANO1 block	MIN6 prolif	TMEM16A act	HTR2A ag	MC4R ag barr	MC4R antag cAMP	cAMP nonselect	MC4R antag conf
CCOC(=O)c1cc(-c2csc(-c3ccc(C(F)(F)F)cc3)n2)on1	i	3	i	2	1	37*	2	-8
Cc1sc2ncnc(SC(C)C(=O)N3c4ccccc4Sc4ccccc43)c2c1C (centres undefined)	i	-5	i	-2	2	8	nt	nt
COc1ccc(/C=N/Nc2cc(C)nc(NS(=O)(=O)c3ccc(C)cc3)n2)cc1	i	-1	i	7	-2	32*	2	21
COC(=O)c1ccc(N2CCN(C)CC2)c(NC(=O)c2sc3ccccc3c2Cl)c1	i	nt	i	-6	1	31*	-2	-2
COc1ccc(/C=N/Nc2nc(Nc3ccccc3)nc(N3CCCC3)n2)cc1[N+](=O)[O-]	i	-5	i	-8	3	32*	2	1
CSc1nnc(-c2ccc(NC(=O)CCc3ccccc3)cc2)n1C	i	-1	i	-2	-1	3	nt	nt
CC(=O)/C(N=Nc1cccc(C(F)(F)F)c1)=C(\C)O	i	-2	i	2	1	28	nt	nt
Cc1ccc(S(=O)(=O)C[C@@H]2OC[C@H](Cc3ccccc3)N2S(=O)(=O)c2ccc(C)cc2)cc1	nt	nt	nt	-8	nt	nt	nt	nt
CCn1nnnc1NCc1ccc(OCc2c(F)cccc2Cl)c(OC)c1	i	-3	i	0	0	32*	-3	7

High-throughput results: PubChem, several laboratories
